Source: PubChem BioAssay (several laboratories)
Beta cell apopt: inhibitors of cytokine-induced beta cell apoptosis, primary screen, luminescence; AID 435005, 2010; protection from apoptosis, % (no concentration beside the values); INS-1E cytokine-induced death, ATP luminescence, 48 h; percent of positive-control rescue, neutral wells zero; 0.8% of 300,000 active;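 active means Every replicate reaches about 75%, or at least half do and their mean reaches it too, limit read from the data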;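 further: higher means more ATP so stronger rescue from cytokine killing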
KLF5 inhibitor: KLF5 expression inhibitors, primary screen, DLD-1 cells, luminescence; DLD-1 KLF5 promoter-luciferase reporter; inhibition, % at 5 µM; 0.23% of 290,000 active; AID 1700, 2009;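 active means inhibition above a per-plate limit of that plate's mean compound inhibition plus 3 SD, cut at about 60% in these data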;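 further: higher means less KLF5 promoter-driven luciferase light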
A1 inh: caspase 3/7 activation in MEF A1-2A-BIM cells, primary screen, A1 inhibitor project, cell-based, luminescence, HTS | 0.066% of 330,000 active | Caspase-Glo 3/7 luminescence, 3 h; percent of clofoctol response, vehicle zero | caspase activation, % (no concentration beside the values);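 active means over half of replicate activation scores above 10%, or exactly half above 10 with the replicate mean above 10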
T cruzi inh: inhibitors of intracellular T. cruzi growth, primary screen, luminescence, NIH3T3 host cells; AID 1885, 2009; 1.4% of 300,000 active; inhibition, % (no concentration beside the values); T. cruzi beta-gal in NIH3T3, 90 h;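 active means mean inhibition across valid replicates above about 55%, limit read from the data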;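 further: signal also drops with host cell toxicity which is not excluded here; higher percent means less beta-gal luminescence so fewer parasites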
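System: NIH/3T3 fibroblasts plus reporter T. cruzi. Medium: DMEM plus 2% FBS. Probe or stimulus: 5000 reporter trypomastigotes per well. Compound: single 50 nL compound addition per well in DMSO. Incubation: co-culture of at least 90 h after 3 h attachment. Detection: GalScreen β-gal luminescence, detergent lysis, 60 min. Evaluation: parasite load inhibition, %.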
HIF act: HIF pathway transcriptional activators, primary screen, cell-based, U2OS HRE-luciferase, luminescence. AID 1910, 2009. 0.32% of 300,000 active. U2OS HRE-luciferase reporter; normalized: DMSO 0%, desferrioxamine 100%. activation, % at 7.5 µM (by protocol);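 active means mean activation of at least 10% of the iron chelator positive control signal, with at least half of replicates also reaching 10%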
Large screens that a line does not name were inactive. Most compounds without a hit are left out; they make up all but 2.3% or so of the library.

CC/C=C/CC(=O)N[C@@H](c1ccccc1)[C@@H](O)C(=O)O[C@H]1C[C@@]2(O)[C@@H](OC(=O)c3ccccc3)C3[C@](C)(C(=O)[C@H](OC(C)=O)C(=C1C)C2(C)C)[C@@H](O)C[C@H]1OC[C@@]31OC(C)=O (stereo partly drawn)	none (no result: Beta cell apopt)
O=C(Nc1ccc(Cl)cc1C(=O)c1ccccc1)c1ccc(Br)o1	none
CCCCC(CC)CNCC(O)c1ccccc1 (stereo not drawn)	T cruzi inh 77.7
COC(=O)[C@]12OC[C@]34C([C@@H](O)[C@@H]1O)[C@]1(C)CC(=O)C(O)=C(C)[C@@H]1C[C@H]3OC(=O)[C@H](O)[C@@H]24 (stereo partly drawn)	HIF act 20.8 (no result: KLF5 inhibitor)
CC1(C)CN(S(=O)(=O)OCC(Cl)(Cl)Cl)C(=O)N1	none
CSc1ncc(/C=C2/C(=O)NC(=O)N(c3ccc(C)cc3)C2=O)cn1	none
O=C(c1cc(Br)ccc1Cl)N1CCC2(CC1)OCCO2	HIF act 420.8
CC(=O)O[C@@H]1/C=C/[C@](C)(O)C[C@@H](C)C/C=C/[C@H]2[C@@H]3O[C@]3(C)[C@@H](C)[C@H]3[C@H](Cc4ccccc4)NC(=O)[C@@]312	A1 inh 6.4 (no result: KLF5 inhibitor)
Fc1c(F)c(F)c(N2CCNCC2)c(F)c1F	none
CC/C(=C\C=C\[C@@H]1C=C[C@@H]2CCC[C@H]2[C@@H]1C(=O)c1ccc[nH]1)[C@@H]1O[C@@H]([C@@H](C)C(=O)O)CC[C@@H]1C	T cruzi inh 65.1
Cc1ccc(-n2c(O)c(C=Nc3ccc(S(=O)(=O)N(C)C)cc3)c(=O)[nH]c2=O)cc1	none
FC(F)(F)c1ccc2c(c1)NP(=S)(N1CCOCC1)c1nccn1-2 (stereo not drawn)	HIF act 69.3
CN1c2ccc([N+](=O)[O-])cc2CC2(C(=O)NC(=O)NC2=O)C1c1ccccc1 (stereo not drawn)	none
c1ccc(CCCN2CCN(CCOC(c3ccccc3)c3ccccc3)CC2)cc1	none (no result: KLF5 inhibitor)
CC(=O)O[C@@H]1/C=C/[C@](C)(O)C[C@@H](C)C/C=C/[C@H]2[C@H](O)[C@@](C)(O)[C@@H](C)[C@H]3[C@H](Cc4ccccc4)NC(=O)[C@@]312	none (no result: KLF5 inhibitor)
CC1CCC(NCC(O)c2ccccc2)CC1 (stereo not drawn)	none
CC[C@H](C)[C@@H]1O[C@@]2(C=CC1C)CC1C[C@@H](CC=C(C)C(O[C@H]3CC(OC)C(O[C@H]4CC(OC)C(O)C(C)O4)C(C)O3)C(C)C=CC=C3CO[C@@H]4C(O)C(C)=C[C@@H](C(=O)O1)[C@]34O)O2 (stereo partly drawn)	none (no result: KLF5 inhibitor, T cruzi inh, HIF act)
COc1ccc(CNCCc2c(C)[nH]c3ccc(OC(F)(F)F)cc23)c(OC)c1	Beta cell apopt 87.9, T cruzi inh 58.7
Cc1nc(SCc2c(Cl)cccc2Cl)nc(OC(=O)N(C)C)c1C	none
CN1c2ccc([N+](=O)[O-])cc2CC2(C(=O)NC(=O)N(c3ccccc3)C2=O)C1c1ccccc1 (stereo not drawn)	T cruzi inh 71.8
Fc1ccc(C(OCCN2CCN(CCCc3ccccc3)CC2)c2ccc(F)cc2)cc1	Beta cell apopt 102.1 (no result: KLF5 inhibitor)
O=c1[nH]c(=S)[nH]c(O)c1N=Nc1cc(S(=O)(=O)Nc2ccc(Cl)cc2)ccc1Cl	none (no result: KLF5 inhibitor, T cruzi inh, HIF act)
Cc1ccc2[nH]c(C)c(CCNCc3cccnc3)c2c1	none
COC(=O)C1=Nc2ccccc2/C1=C\c1c(O)n(-c2cc(OC)ccc2OC)c(=O)[nH]c1=O	HIF act 547.6
Cc1cc(-c2ccccc2)cc(C)[n+]1Cc1ccccc1	Beta cell apopt 108.9 (no result: KLF5 inhibitor)
CCC(=NCc1cccnc1)c1c(O)n(-c2ccc(Cl)cc2)c(=O)[nH]c1=O	none
CCC(C)C(=O)N[C@@H](c1ccccc1)[C@@H](O)C(=O)O[C@H]1C[C@@]2(O)[C@@H](OC(=O)c3ccccc3)C3[C@](C)(C(=O)[C@H](OC(C)=O)C(=C1C)C2(C)C)[C@@H](O)C[C@H]1OC[C@@]31OC(C)=O (stereo partly drawn)	T cruzi inh 57.0
Cc1ccc(N2C(=O)NC(=O)/C(=C/c3cnn(-c4ccc(C)cc4)c3)C2=O)cc1	Beta cell apopt 85.2
